Data from PMC4929832 (Nature, 2016).

Legend:
[1] = target: MAP4K5 (Homo sapiens, UniProt Q9Y4K4); test: kinase panel; format: biochemical
[2] = target: RON (Homo sapiens, UniProt Q04912); test: kinase panel; format: biochemical
[3] = target: GRK3 (Homo sapiens, UniProt P35626); test: kinase panel; format: biochemical
[4] = target: MAPKAPK2 (Homo sapiens, UniProt P49137); test: kinase panel; format: biochemical
[5] = target: ROS (Homo sapiens, UniProt P08922); test: kinase panel; format: biochemical
[6] = system: CK2; test: kinase panel; format: biochemical; conditions: CK2, 1 μM
[7] = target: RSK1 (Homo sapiens, UniProt Q15418); test: kinase panel; format: biochemical
[8] = target: ALK5 (Homo sapiens, UniProt P36897); test: kinase panel; format: biochemical
[9] = target: GSK-3-BETA (Homo sapiens, UniProt P49841); test: kinase panel; format: biochemical
[10] = target: MEK1 (Homo sapiens, UniProt Q02750); test: kinase panel; format: biochemical
[11] = target: HASPIN (Homo sapiens, UniProt Q8TF76); test: kinase panel; format: biochemical
[12] = target: SGK3 (Homo sapiens, UniProt Q96BR1); test: kinase panel; format: biochemical
[13] = target: AXL (Homo sapiens, UniProt P30530); test: kinase panel; format: biochemical
[14] = target: MRCK-BETA (Homo sapiens, UniProt Q9Y5S2); test: kinase panel; format: biochemical
[15] = target: SRC (Homo sapiens, UniProt P12931); test: kinase panel; format: biochemical
[16] = target: PKC-ALPHA (Homo sapiens, UniProt P17252); test: kinase panel; format: biochemical
[17] = target: PKC-ETA (Homo sapiens, UniProt P24723); test: kinase panel; format: biochemical
[18] = target: TBK1 (Homo sapiens, UniProt Q9UHD2); test: kinase panel; format: biochemical
[19] = target: PKN2 (Homo sapiens, UniProt Q16513); test: kinase panel; format: biochemical
[20] = target: EPH-B4 (Homo sapiens, UniProt P54760); test: kinase panel; format: biochemical
[21] = target: JNK3 (Homo sapiens, UniProt P53779); test: kinase panel; format: biochemical
[22] = target: PRAK (Homo sapiens, UniProt Q8IW41); test: kinase panel; format: biochemical
[23] = target: TRKB (Homo sapiens, UniProt Q16620); test: kinase panel; format: biochemical
[24] = target: FGFR1 (Homo sapiens, UniProt P11362); test: kinase panel; format: biochemical
[25] = target: FGFR4 (Homo sapiens, UniProt P22455); test: kinase panel; format: biochemical
[26] = target: LTK (Homo sapiens, UniProt P29376); test: kinase panel; format: biochemical
[27] = target: CHEK2 (Homo sapiens, UniProt O96017); test: kinase panel; format: biochemical
[28] = target: FLT-3 (Homo sapiens, UniProt P36888); test: kinase panel; format: biochemical
[29] = system: CK1; test: kinase panel; format: biochemical; conditions: CK1, 1 μM
[30] = target: ZAP70 (Homo sapiens, UniProt P43403); test: kinase panel; format: biochemical
[31] = target: Adenosine 2A receptor (Homo sapiens, UniProt P29274); test: Adenosine 2A receptor binding assay
[32] = target: PPARgamma Receptor (Homo sapiens, UniProt P37231); test: PPARgamma Receptor agonist assay; format: cell-based
[33] = system: H1975 cells; test: Proliferation assay; format: cell-based
In short: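 Cells were maintained in 10% FBS/RPMI with penicillin/streptomycin and plated at 500 cells/well in 10% FBS RPMI. Serially diluted test compound was pin-transferred. Viability was read after 3 days by CellTiter-Glo luminescence and normalized to 0.1% DMSO-treated cells and empty wells. EC50 was obtained by non-linear regression curve fitting.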

[34] = system: exon19del/T790M EGFR Ba/F3 cells; test: Ba/F3 cell proliferation; format: cell-based; conditions: EAI045 with cetuximab (10 μg/ml)
In short: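 Ba/F3 cells, either parental or stably expressing mutant EGFR lines described earlier, were exposed to the test compound for 72 hours. Cell numbers were set empirically. Growth was read by MTS assay. Each point was run in six wells, and each experiment was repeated at least three times. Curves were fitted by non-linear regression to a sigmoidal dose response.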

[35] = system: L858R/T790M/I941R EGFR Ba/F3 cells; test: Ba/F3 cell proliferation; format: cell-based; conditions: Ba/F3 L858R/T790M/I941R versus L858R/T790M
In short: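 The I941R mutation was introduced into L858R/T790M EGFR by site-directed mutagenesis, and Ba/F3 stable clones were selected in puromycin (2 μg/ml). Cells were treated with the test compound for 72 h and growth was read by MTS assay. Points were run in six wells, with experiments repeated at least three times. Curves were fitted by non-linear regression to a sigmoidal dose response.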

[36] = system: EGFR signaling in L858R/T790M/C797S mice; test: Pharmacodynamic study, western blotting of tumor nodules; format: in vivo, mouse; conditions: EAI045 in combination with cetuximab, 2 doses
In short: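 Transgenic mice were induced at 6 weeks: exon19del/T790M by doxycycline diet, L858R/T790M/C797S by intranasal Ad-Cre. […] Tumor nodules were lysed and protein-equalized for western blotting. Bands were detected by HRP chemiluminescence. Multiple independent tumors were analyzed.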

Sequence of SRC (P12931 whole entry): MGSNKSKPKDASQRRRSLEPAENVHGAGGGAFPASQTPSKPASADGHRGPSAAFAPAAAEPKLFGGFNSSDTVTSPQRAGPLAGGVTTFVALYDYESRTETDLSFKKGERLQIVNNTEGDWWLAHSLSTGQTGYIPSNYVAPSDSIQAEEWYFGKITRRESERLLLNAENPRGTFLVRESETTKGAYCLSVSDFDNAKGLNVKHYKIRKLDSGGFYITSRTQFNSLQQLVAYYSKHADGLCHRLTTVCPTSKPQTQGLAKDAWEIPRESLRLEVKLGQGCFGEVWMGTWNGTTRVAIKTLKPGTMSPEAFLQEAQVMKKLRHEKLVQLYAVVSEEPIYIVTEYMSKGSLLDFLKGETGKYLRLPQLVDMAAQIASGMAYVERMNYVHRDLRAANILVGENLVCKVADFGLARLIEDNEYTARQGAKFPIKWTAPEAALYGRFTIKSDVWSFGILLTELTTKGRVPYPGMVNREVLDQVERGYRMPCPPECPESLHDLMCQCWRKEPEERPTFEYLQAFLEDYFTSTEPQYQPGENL
Sequence of PPARgamma Receptor (P37231 whole entry): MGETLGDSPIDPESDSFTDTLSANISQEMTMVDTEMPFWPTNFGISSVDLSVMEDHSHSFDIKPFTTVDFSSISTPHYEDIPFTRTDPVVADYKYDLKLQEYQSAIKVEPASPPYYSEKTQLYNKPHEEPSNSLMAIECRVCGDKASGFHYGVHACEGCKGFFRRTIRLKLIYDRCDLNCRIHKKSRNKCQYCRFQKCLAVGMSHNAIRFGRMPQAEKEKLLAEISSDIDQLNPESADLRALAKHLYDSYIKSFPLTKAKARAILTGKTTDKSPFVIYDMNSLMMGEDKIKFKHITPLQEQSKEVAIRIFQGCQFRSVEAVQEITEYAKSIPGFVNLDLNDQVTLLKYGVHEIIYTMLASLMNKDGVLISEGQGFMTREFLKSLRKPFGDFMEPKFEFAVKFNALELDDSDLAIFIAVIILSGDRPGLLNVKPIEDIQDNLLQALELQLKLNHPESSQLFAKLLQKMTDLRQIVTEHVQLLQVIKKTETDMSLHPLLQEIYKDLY
Sequence of AXL (P30530 26-894): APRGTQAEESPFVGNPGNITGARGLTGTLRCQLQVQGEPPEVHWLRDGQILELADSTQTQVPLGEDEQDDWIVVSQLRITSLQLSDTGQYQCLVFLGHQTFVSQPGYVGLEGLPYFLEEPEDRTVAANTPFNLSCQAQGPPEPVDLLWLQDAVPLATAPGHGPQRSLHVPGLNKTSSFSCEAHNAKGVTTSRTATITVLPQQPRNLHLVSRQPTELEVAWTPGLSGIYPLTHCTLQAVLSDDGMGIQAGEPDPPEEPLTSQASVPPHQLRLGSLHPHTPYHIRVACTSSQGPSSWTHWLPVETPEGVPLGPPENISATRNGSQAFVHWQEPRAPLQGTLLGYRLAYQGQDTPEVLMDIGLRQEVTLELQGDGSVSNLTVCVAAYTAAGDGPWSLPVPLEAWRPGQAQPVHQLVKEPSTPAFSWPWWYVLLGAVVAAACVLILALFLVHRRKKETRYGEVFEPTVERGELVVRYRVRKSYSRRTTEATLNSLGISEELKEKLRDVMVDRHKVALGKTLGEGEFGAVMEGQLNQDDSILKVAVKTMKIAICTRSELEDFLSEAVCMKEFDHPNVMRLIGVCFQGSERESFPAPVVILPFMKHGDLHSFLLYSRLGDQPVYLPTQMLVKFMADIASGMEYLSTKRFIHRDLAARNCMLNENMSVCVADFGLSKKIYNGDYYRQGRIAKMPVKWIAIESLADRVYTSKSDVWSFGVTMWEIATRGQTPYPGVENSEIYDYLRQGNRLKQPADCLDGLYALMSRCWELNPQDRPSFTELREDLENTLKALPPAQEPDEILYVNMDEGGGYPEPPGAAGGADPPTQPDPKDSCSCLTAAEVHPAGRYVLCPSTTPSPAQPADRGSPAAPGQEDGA
Sequence of MAP4K5 (Q9Y4K4 whole entry): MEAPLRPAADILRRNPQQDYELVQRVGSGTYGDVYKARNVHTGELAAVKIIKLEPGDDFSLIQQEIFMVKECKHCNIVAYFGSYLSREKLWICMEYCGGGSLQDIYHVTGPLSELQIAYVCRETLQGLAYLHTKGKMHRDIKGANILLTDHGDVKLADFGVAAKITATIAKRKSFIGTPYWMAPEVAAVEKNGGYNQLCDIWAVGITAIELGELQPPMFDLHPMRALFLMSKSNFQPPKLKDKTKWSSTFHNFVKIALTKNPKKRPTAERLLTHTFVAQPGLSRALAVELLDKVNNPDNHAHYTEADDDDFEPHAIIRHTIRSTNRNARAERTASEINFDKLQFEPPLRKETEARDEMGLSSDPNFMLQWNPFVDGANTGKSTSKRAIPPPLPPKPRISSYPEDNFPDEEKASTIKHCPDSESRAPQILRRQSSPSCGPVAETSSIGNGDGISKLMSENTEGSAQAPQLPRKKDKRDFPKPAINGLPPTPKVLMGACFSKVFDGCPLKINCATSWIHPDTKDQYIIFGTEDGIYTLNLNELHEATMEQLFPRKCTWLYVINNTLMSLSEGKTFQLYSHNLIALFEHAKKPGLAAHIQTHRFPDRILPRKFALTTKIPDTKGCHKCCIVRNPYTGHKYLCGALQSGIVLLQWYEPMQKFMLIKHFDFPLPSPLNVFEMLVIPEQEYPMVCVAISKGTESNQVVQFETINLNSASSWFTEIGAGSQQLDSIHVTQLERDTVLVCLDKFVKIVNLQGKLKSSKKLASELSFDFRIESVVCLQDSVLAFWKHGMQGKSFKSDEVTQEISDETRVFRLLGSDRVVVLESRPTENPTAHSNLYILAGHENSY
Sequence of PKN2 (Q16513 whole entry): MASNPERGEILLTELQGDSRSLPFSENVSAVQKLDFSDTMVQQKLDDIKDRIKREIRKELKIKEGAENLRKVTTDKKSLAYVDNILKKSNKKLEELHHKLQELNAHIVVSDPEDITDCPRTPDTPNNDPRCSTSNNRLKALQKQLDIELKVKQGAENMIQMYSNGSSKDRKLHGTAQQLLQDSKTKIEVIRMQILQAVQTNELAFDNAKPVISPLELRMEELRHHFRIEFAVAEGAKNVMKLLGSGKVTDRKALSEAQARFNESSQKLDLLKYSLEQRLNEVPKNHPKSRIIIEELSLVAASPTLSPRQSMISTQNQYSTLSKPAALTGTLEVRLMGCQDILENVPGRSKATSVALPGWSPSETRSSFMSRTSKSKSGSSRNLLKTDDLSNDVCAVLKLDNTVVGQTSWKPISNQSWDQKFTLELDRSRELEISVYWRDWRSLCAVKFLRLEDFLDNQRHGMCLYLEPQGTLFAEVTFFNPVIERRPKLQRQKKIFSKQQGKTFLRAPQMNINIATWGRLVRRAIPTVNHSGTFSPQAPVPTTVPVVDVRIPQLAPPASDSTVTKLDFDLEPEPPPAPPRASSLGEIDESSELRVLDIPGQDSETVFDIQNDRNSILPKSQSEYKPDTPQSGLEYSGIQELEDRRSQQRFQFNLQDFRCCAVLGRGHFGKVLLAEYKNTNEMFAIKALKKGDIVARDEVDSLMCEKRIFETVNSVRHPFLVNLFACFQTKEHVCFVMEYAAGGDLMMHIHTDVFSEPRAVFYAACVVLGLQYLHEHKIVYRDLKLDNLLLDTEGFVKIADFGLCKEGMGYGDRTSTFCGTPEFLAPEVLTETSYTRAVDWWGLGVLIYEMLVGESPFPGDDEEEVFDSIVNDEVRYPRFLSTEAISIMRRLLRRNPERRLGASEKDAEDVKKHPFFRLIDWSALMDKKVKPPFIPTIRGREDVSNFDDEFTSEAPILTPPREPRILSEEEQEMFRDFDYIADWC
Sequence of FGFR1 (P11362 22-822): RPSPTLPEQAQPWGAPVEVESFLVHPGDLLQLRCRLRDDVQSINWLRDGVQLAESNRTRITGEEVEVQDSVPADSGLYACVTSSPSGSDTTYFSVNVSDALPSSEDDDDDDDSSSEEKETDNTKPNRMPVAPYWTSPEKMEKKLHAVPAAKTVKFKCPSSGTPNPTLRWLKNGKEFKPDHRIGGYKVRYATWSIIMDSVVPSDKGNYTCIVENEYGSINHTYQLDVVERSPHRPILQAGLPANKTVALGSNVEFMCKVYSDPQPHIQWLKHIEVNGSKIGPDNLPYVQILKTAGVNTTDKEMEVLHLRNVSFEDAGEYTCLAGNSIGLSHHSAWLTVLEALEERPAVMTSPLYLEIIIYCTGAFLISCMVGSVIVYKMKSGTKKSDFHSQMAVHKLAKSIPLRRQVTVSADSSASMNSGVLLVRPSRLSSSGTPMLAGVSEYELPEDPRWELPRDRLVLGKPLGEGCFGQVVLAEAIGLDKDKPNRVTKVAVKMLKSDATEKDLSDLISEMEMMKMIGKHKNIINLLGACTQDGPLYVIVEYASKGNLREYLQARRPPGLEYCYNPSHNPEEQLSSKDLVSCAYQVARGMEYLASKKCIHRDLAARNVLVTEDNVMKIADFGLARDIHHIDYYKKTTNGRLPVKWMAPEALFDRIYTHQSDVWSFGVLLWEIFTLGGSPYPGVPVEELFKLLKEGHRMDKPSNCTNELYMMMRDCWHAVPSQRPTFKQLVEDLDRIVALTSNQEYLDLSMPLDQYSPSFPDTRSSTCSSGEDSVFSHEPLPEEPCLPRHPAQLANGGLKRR
Sequence of PRAK (Q8IW41 whole entry): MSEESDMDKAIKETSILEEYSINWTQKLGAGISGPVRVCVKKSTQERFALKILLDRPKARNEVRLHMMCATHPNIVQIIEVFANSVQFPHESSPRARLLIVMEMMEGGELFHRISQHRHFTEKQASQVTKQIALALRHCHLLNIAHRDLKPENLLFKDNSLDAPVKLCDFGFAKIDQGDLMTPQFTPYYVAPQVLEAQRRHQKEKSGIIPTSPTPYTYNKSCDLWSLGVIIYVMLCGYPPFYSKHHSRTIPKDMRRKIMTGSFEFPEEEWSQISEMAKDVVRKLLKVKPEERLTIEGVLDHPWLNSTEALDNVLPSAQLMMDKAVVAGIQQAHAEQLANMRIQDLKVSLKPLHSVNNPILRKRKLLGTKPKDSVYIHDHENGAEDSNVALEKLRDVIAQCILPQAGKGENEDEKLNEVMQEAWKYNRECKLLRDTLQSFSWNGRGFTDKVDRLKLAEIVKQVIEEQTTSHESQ

inhibition at 1 µM [1]: 13%
inhibition at 1 µM [2]: 0%
inhibition at 1 µM [3]: 0%
inhibition at 1 µM [4]: 0%
inhibition at 1 µM [5]: 1%
% inhibition [6]: 0%
inhibition at 1 µM [7]: 0%
inhibition at 1 µM [8]: 0%
inhibition at 1 µM [9]: 0%
inhibition at 1 µM [10]: 0%
inhibition at 1 µM [11]: 1%
inhibition at 1 µM [12]: 0%
inhibition at 1 µM [13]: 4%
inhibition at 1 µM [14]: 0%
inhibition at 1 µM [15]: 0%
inhibition at 1 µM [16]: 0%
inhibition at 1 µM [17]: 0%
inhibition at 1 µM [18]: 3%
inhibition at 1 µM [19]: 1%
inhibition at 1 µM [20]: 0%
inhibition at 1 µM [21]: 0%
inhibition at 1 µM [22]: 0%
inhibition at 1 µM [23]: 3%
inhibition at 1 µM [24]: 5%
inhibition at 1 µM [25]: 0%
inhibition at 1 µM [26]: 1%
inhibition at 1 µM [27]: 0%
inhibition at 1 µM [28]: 0%
% inhibition [29]: 0%
inhibition at 1 µM [30]: 1%
IC50 [31]: > 30 µM
IC50 [32]: > 30 µM
EC50 ([33]; Homo sapiens, NCI-H1975, 72 h, read-out: EC50 Proliferation): > 10 µM
SMILES: O=C(Nc1nccs1)C(c1cc(F)ccc1O)N1Cc2ccccc2C1=O (stereo not shown) [EAI045, 2-(5-fluoro-2-hydroxyphenyl)-2-(1-oxo-2,3-dihydro-1H-isoindol-2-yl)-N-(1,3-thiazol-2-yl)acetamide]
anti-proliferative effect ([33]; H1975, concentrations as high as 10 μM): no anti-proliferative effect
proliferation [34]: not inhibited
sensitivity of proliferation to the allosteric inhibitor [35]: dramatically more sensitive
phosphorylation of EGFR and downstream signaling proteins in tumors [36]: effectively inhibited
